# Columns and labels:
# Dipeptidyl peptidase 9 = Dipeptidyl peptidase 9 (Homo sapiens, UniProt Q86TI2); assay: Inhibition of DPP9 activity
# Dipeptidyl peptidase 8 = Dipeptidyl peptidase 8 (Homo sapiens, UniProt Q6V1X1); assay: Inhibition of DPP8 activity
# [1] = Oral bioavailability in rat at 2 mg/kg; type: ADME, organism-based; conditions: in vivo
# In short: (§1)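 Rats received the inhibitor at 1 mg/kg iv and 2 mg/kg po. Values reported are clearance (mL/min/kg), half-life (h), oral AUC normalized to dose (μM h kg mg⁻¹) and oral bioavailability F (%).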
# [2] = Half life in rat at 1 mg/kg, iv or 2 mg/kg, po; type: ADME, organism-based; conditions: in vivo; in short: as §1
# [3] = Clearance in rat at 1 mg/kg, iv or 2 mg/kg, po; type: ADME, organism-based; conditions: in vivo; in short: as §1
# Chain of Dipeptidyl peptidase 8 (Q6V1X1 whole entry): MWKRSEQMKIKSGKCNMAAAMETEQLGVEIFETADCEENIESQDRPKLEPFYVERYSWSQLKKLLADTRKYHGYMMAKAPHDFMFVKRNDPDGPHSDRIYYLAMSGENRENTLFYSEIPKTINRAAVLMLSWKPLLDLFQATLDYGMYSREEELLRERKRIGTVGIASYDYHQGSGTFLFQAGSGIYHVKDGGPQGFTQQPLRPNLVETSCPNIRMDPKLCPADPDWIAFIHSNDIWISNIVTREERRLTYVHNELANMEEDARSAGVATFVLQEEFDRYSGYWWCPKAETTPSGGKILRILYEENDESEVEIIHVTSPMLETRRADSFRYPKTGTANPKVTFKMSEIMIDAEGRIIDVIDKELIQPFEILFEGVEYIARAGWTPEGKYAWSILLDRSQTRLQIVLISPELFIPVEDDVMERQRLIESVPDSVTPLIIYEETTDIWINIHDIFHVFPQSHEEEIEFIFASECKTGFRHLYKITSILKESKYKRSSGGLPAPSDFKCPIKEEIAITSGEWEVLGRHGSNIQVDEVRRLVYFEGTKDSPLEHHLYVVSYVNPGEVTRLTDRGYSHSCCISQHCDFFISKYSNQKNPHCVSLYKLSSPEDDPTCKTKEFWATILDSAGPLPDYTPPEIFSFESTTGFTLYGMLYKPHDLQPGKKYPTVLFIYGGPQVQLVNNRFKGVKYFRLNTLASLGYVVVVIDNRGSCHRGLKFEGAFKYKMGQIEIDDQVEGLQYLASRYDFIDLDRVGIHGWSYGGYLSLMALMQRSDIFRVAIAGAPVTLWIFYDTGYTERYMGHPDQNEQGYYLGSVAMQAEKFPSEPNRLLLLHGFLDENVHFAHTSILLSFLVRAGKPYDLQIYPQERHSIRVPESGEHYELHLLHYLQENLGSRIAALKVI
# Chain of Dipeptidyl peptidase 9 (Q86TI2 whole entry): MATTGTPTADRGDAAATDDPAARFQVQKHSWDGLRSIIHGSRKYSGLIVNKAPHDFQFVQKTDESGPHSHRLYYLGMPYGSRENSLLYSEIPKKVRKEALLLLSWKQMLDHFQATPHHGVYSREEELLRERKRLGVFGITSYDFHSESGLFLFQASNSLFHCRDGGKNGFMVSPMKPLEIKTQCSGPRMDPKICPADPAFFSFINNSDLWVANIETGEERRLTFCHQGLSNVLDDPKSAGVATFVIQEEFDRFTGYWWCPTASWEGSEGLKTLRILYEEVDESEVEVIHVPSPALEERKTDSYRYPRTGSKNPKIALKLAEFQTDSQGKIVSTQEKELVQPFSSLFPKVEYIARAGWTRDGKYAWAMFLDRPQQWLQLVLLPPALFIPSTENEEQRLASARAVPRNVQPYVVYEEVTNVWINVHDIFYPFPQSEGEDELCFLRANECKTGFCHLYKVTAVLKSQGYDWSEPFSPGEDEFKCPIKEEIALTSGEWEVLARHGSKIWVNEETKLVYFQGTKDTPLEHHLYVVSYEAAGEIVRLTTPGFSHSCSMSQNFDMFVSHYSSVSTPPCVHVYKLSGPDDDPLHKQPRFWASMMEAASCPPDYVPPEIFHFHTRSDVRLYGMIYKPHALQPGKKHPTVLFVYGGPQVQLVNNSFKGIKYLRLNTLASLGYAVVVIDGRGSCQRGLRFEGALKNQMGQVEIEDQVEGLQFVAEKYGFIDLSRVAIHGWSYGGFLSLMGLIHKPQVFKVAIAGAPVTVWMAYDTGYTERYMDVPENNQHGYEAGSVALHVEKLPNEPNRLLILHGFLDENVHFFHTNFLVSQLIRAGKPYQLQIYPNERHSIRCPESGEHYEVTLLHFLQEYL
Compound,IC50 (Dipeptidyl peptidase 9) [µM],IC50 (Dipeptidyl peptidase 8) [µM],bioavailability [1] [%],half-life [2] [h],clearance [3] [L/h/kg]
N[C@@H](CC(=O)N1CCn2c(nnc2C(F)(F)F)C1)Cc1cccc(F)c1,> 100,> 100,,,
N[C@@H](CC(=O)N1CCn2c(nnc2C(F)(F)F)C1)Cc1cc(Cl)ccc1Cl,> 100,> 100,,,
N[C@@H](CC(=O)N1CCn2c(nnc2C(F)(F)F)C1)Cc1cc(F)c(Cl)cc1F,> 100,,54,2.1,3.48
N[C@@H](CC(=O)N1CCn2c(nnc2C(F)(F)F)C1)Cc1cc(F)c(F)cc1Cl,> 100,> 100,47,1.7,4.68
N[C@@H](CC(=O)N1CCn2c(nnc2-c2ccc(F)cc2)C1)Cc1cc(F)ccc1F,> 100,,,,
N[C@@H](CC(=O)N1CCn2c(nnc2-c2ccncc2)C1)Cc1cc(F)ccc1F,84,,,,
N[C@@H](CC(=O)N1CCn2c(CO)nnc2C1)Cc1cc(F)ccc1F,> 100,> 100,,,
CCc1nnc2n1CCN(C(=O)C[C@H](N)Cc1cc(F)c(F)cc1F)C2,> 100,,2,,4.2
CCOC(=O)c1nnc2n1CCN(C(=O)C[C@H](N)Cc1cc(F)c(F)cc1F)C2,,22,,,
CC(C)(C)NC(=O)c1nnc2n1CCN(C(=O)C[C@H](N)Cc1cc(F)c(F)cc1F)C2,> 100,,,,
N[C@@H](CC(=O)N1CCn2c(nnc2C(F)(F)F)C1)Cc1ccc(Cl)cc1Cl,,,36,2.6,5.88
N[C@@H](CC(=O)N1CCn2c(nnc2C(F)(F)F)C1)Cc1ccc(F)cc1,> 100,,,,
N[C@@H](CC(=O)N1CCn2c(nnc2C(F)(F)F)C1)Cc1cccc(C(F)(F)F)c1,> 100,> 100,,,
N[C@@H](CC(=O)N1CCn2c(nnc2C(F)(F)F)C1)Cc1cccc(Cl)c1,> 100,> 100,,,
N[C@@H](CC(=O)N1CCn2c(nnc2C(F)(F)F)C1)Cc1cc(F)cc(F)c1F,> 100,> 100,,,
N[C@@H](CC(=O)N1CCn2c(nnc2C(F)(F)F)C1)Cc1ccc(C(F)(F)F)cc1,> 100,> 100,,,
N[C@@H](CC(=O)N1CCn2c(nnc2C(F)(F)F)C1)Cc1ccccc1Cl,> 100,> 100,,,
N[C@@H](CC(=O)N1CCn2c(nnc2C(F)(F)F)C1)Cc1ccc(Cl)c(Cl)c1,> 100,> 100,,,
N[C@@H](CC(=O)N1CCn2c(nnc2C(F)(F)F)C1)Cc1ccccc1F,> 100,,,,
N[C@@H](CC(=O)N1CCn2c(nnc2C(F)(F)F)C1)Cc1ccc(F)cc1F,> 100,,,,
N[C@@H](CC(=O)N1CCn2c(nnc2-c2ccc(F)cc2F)C1)Cc1cc(F)ccc1F,58,,,,
CCOC(=O)c1nnc2n1CCN(C(=O)C[C@H](N)Cc1cc(F)ccc1F)C2,78,,,,
N[C@@H](CC(=O)N1CCn2c(nnc2C2CC2)C1)Cc1cc(F)c(F)cc1F,> 100,,3,1.8,4.08
N[C@@H](CC(=O)N1CCn2c(nnc2C(F)F)C1)Cc1cc(F)c(F)cc1F,> 100,,39,1.3,3.96
N[C@@H](CC(=O)N1CCn2c(nnc2C(F)(F)F)C1)Cc1c(F)ccc(F)c1F,> 100,> 100,,,
N[C@@H](CC(=O)N1CCn2c(nnc2C(F)(F)F)C1)Cc1c(F)cc(F)cc1F,> 100,> 100,,,
N[C@@H](CC(=O)N1CCn2c(nnc2C(F)(F)F)C1)Cc1c(F)c(F)c(F)c(F)c1F,> 100,> 100,,,
N[C@@H](CC(=O)N1CCn2c(nnc2C(F)(F)F)C1)Cc1ccccc1C(F)(F)F,> 100,> 100,,,
N[C@@H](CC(=O)N1CCn2c(nnc2C(F)(F)F)C1)Cc1cc(Cl)ccc1F,,> 100,43,1.7,5.94
N[C@@H](CC(=O)N1CCn2c(nnc2C(F)(F)F)C1)Cc1cc(F)c(F)cc1F [SITAGLIPTIN],,,76,,3.6
